Activity calls are given as the source filed them. No cut-off for these calls is given here.
Columns and labels:
REF52 [1] = assay: Effect on actin depolymerization in rat REF52 cells assessed as effect on ratio of soluble to insoluble protein fraction at 0.1 uM after 30 mins by Western blot analysis; format: cell-based
Outline: (§1)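 Ref52 rat embryonic fibroblasts grown in DMEM with 10% FCS at 37 °C/5% CO2 and dosed for 30 min in serum-free DMEM. Triton X-100 fractionation: 3 min extraction at room temperature in 50 mM MES pH 6.8 with 2.5 mM EGTA, 5 mM MgCl2 and 0.5% Triton. Equal volumes of soluble and insoluble fractions run on SDS-PAGE. Western blot with anti-tubulin DM1A and anti-actin C4, HRP chemiluminescence, band densitometry. Four independent experiments.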

REF52 [2] = assay: Induction of microtubule depolymerization in rat REF52 cells assessed as […] in ratio of soluble to insoluble tubulin fraction at 0.1 uM after 30 mins by Western blot analysis; format: cell-based; outline: as §1
REF52 [3] = assay: Induction of microtubule depolymerization in rat REF52 cells at 0.1 uM after 30 mins by fluorescence assay; format: cell-based
Outline: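 Ref52 cells in serum-free DMEM, treated 30 min. Permeabilized with 3% paraformaldehyde and 0.5% Triton X-100, then fixed in 3% paraformaldehyde plus 1% glutaraldehyde, quenched with borohydride. Stained with anti-tubulin DM1A and Alexa 488 secondary, imaged by confocal microscopy. FiberScore gives total fluorescence associated with fibers. Mean ± standard error, Scheffe's test at p < 0.05.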

REF52 [4] = assay: Induction of microtubule depolymerization in rat REF52 cells at 27.5 uM after 30 mins by fluorescence assay; format: cell-based
HeLa [5] = assay: Induction of microtubule depolymerization in human HeLa cells at 27.5 uM after 30 mins by fluorescence assay; format: cell-based
Outline: (§2)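 HeLa or Ref52 cells were grown in DMEM with 10% fetal calf serum at 37 °C/5% CO2. Compound was dissolved in DMSO and diluted in serum-free DMEM. Cells were permeabilized and fixed in paraformaldehyde/Triton X-100. MTs were immunostained with DM1A plus an Alexa 488 secondary, and actin was stained with Alexa 555-phalloidin. Cells were examined by confocal microscopy.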

REF52 [6] = assay: Effect on actin depolymerization in rat REF52 cells at 27.5 uM after 30 mins by fluorescence assay; format: cell-based; outline: as §2
Bos taurus [7] = species on record: Bos taurus; assay: Inhibition of rhodamine-labeled bovine brain tubulin polymerization assessed as number of microtubules at 20 uM after 20 mins by fluorescence microscopic analysis relative to control
Outline: (§3)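 Purified bovine brain tubulin mixed with rhodamine-tubulin and GTP was polymerized in MRB80 (80 mM PIPES/KOH pH 6.8, 1 mM MgCl2, 1 mM EGTA) plus 6% glycerol, with 20 μM compound or 0.01% DMSO. Incubation was 20 min at 37 °C, stopped with 0.5% glutaraldehyde. MT number and total length were measured by wide-field fluorescence microscopy. Data are average ± SE, compared by Scheffe's test.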

Arabidopsis thaliana [8] = assay: Effect on GFP-talin-tagged actin organization in Arabidopsis thaliana (L.) Heynh at 25 uM after 10 mins by confocal microscopic analysis
Outline: (§4)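 GFP-talin (actin marker) Arabidopsis Columbia seedlings were raised on MS medium with 4 days of dark stratification at 4 °C, then grown at 24 °C under a 16/8 h photoperiod. Cotyledons of 7-day-old seedlings were treated with 25 μM for 10 min. Actin fiber organization and dynamics were followed by confocal time-lapse imaging.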

REF52 [9] = assay: Induction of microtubule depolymerization in rat REF52 cells at 27.5 uM after 5 to 30 mins by fluorescence assay relative to control; format: cell-based
[10] = biological target: Tubulin beta-6 chain (Arabidopsis thaliana) (UniProt P29514); assay: Effect on GFP-tagged tubulin beta6 polymerization in Arabidopsis thaliana (L.) Heynh assessed as shorten lagging end at 25 uM after 10 mins by confocal microscopic analysis (reference value: 3.57 +/- 2.33 um/min)
Chain of Tubulin beta-6 chain (Arabidopsis thaliana) (P29514 whole entry): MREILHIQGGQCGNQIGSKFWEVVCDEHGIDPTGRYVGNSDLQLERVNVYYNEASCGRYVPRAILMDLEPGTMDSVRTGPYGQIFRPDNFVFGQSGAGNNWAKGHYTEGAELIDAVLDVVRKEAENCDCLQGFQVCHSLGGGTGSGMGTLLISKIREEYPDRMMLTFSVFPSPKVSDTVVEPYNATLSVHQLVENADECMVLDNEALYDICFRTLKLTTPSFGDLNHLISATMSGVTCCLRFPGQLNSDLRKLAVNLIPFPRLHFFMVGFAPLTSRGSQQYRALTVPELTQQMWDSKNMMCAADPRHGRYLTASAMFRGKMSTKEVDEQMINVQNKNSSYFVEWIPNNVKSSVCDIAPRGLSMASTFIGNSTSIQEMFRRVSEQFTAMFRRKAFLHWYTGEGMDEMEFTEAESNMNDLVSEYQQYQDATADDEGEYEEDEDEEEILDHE

Arabidopsis thaliana [11] = assay: Effect on GFP-talin-tagged actin dynamics in Arabidopsis thaliana (L.) Heynh at 25 uM after 10 mins by confocal microscopic analysis; outline: as §4
REF52 [12] = assay: Induction of microtubule depolymerization in rat REF52 cells after 30 mins by fluorescence assay; format: cell-based
REF52 [13] = assay: Induction of microtubule depolymerization in rat REF52 cells at 27.5 uM by fluorescence assay; format: cell-based; settings: TDE = time-dependent effect
Bos taurus [14] = species on record: Bos taurus; assay: Inhibition of rhodamine-labeled bovine brain tubulin polymerization assessed as shorter microtubules at 20 uM after 20 mins by fluorescence microscopic analysis relative to control; outline: as §3
REF52 [15] = assay: Induction of microtubule depolymerization in rat REF52 cells at 6.9 to 13.8 uM after 30 mins by fluorescence assay relative to control; format: cell-based
[16] = biological target: Tubulin beta-6 chain (Arabidopsis thaliana) (UniProt P29514); assay: Effect on GFP-tagged tubulin beta6 polymerization in Arabidopsis thaliana (L.) Heynh assessed as growth of lagging end at 25 uM after 10 mins by confocal microscopic analysis (reference value: 3.54 +/- 2.48 um/min)
REF52 [17] = assay: Induction of microtubule depolymerization in rat REF52 cells at 27.5 to 55 uM after 30 mins by fluorescence assay relative to control; format: cell-based
[18] = biological target: Tubulin beta-6 chain (Arabidopsis thaliana) (UniProt P29514); assay: Effect on GFP-tagged tubulin beta6 polymerization in Arabidopsis thaliana (L.) Heynh assessed as shorten leading end at 25 uM after 10 mins by confocal microscopic analysis (reference value: 15.43 +/- 5.37 um/min)
[19] = biological target: Tubulin beta-6 chain (Arabidopsis thaliana) (UniProt P29514); assay: Effect on GFP-tagged tubulin beta6 polymerization in Arabidopsis thaliana (L.) Heynh at 25 uM after 10 mins by confocal microscopic analysis
HeLa [20] = assay: Effect on actin depolymerization in human HeLa cells at 27.5 uM after 30 mins by fluorescence assay; format: cell-based; outline: as §2
[21] = biological target: Tubulin beta-6 chain (Arabidopsis thaliana) (UniProt P29514); assay: Effect on GFP-tagged tubulin beta6 polymerization in Arabidopsis thaliana (L.) Heynh assessed as growth of leading end at 25 uM after 10 mins by confocal microscopic analysis (reference value: 5.79 +/- 1.15 um/min)
REF52 [22] = assay: Induction of microtubule depolymerization in rat REF52 cells at 2 uM after 30 mins by fluorescence assay; format: cell-based
REF52 [23] = assay: Induction of microtubule depolymerization in rat REF52 cells assessed as decrease in fluorescence associated with fibers at 27.5 uM incubated for 5 to 30 mins measured after 30 mins relative to control; format: cell-based; parameters: scale not given: the % may be the effect or the level left
Bos taurus [24] = species on record: Bos taurus; assay: Inhibition of rhodamine-labeled bovine brain tubulin polymerization assessed as shorter microtubules at 20 uM after 20 mins by fluorescence microscopic analysis relative to control; values are per cent of control
Bos taurus [25] = species on record: Bos taurus; assay: Inhibition of rhodamine-labeled bovine brain tubulin polymerization assessed as number of microtubules at 20 uM after 20 mins by fluorescence microscopic analysis relative to control; values are per cent of control

COc1cc2c(c(OC)c1OC)-c1ccc(OC)c(=O)cc1[C@@H](NC(C)=O)CC2
Activity (REF52 [1]): inactive | Activity (REF52 [2]): Active | Activity (REF52 [3]): Active

CC(C)=CCC[C@H](C)CC=O
Activity (REF52 [4]): inactive | Activity (HeLa [5]): inactive | Activity (REF52 [6]): inactive | inhibition (Bos taurus [7]): inactive | Activity (Arabidopsis thaliana [8]): inactive | Activity (REF52 [9]): 60% | Activity [10]: 7.48 um/min | Activity (Arabidopsis thaliana [11]): inactive | Activity (REF52 [12]): Dose-dependent effect | Activity (REF52 [13]): tde | inhibition (Bos taurus [14]): inactive | Activity (REF52 [15]): inactive | Activity [16]: 1.66 um/min | Activity (REF52 [17]): 50% | Activity [18]: 14.6 um/min | Activity [19]: inactive | Activity (HeLa [20]): inactive | Activity [21]: 5.94 um/min

CC(=O)O[C@H]1C(=O)[C@@]2(C)[C@H]([C@H](OC(=O)c3ccccc3)[C@]3(O)C[C@H](OC(=O)[C@H](O)[C@@H](NC(=O)c4ccccc4)c4ccccc4)C(C)=C1C3(C)C)[C@]1(OC(C)=O)CO[C@@H]1C[C@@H]2O
Activity (REF52 [22]): Active

CC[C@]1(O)C[C@@H]2CN(CCc3c([nH]c4ccccc34)[C@@](C(=O)OC)(c3cc4c(cc3OC)N(C)[C@H]3[C@@](O)(C(=O)OC)[C@H](OC(C)=O)[C@]5(CC)C=CCN6CC[C@]43[C@@H]65)C2)C1
Activity (REF52 [3]): Active

CC(C)=CCC[C@@H](C)CC=O
Activity (REF52 [4]): Active | Activity (REF52 [23]): 20% | Activity (HeLa [5]): Active | Activity (REF52 [6]): inactive | residual activity (Bos taurus [24]): 30% | Activity (Arabidopsis thaliana [8]): inactive | Activity [10]: 0 um/min | Activity (Arabidopsis thaliana [11]): inactive | Activity (REF52 [12]): Dose-dependent effect | Activity (REF52 [13]): tde | Activity [16]: 0 um/min | Activity (REF52 [17]): 20% | residual activity (Bos taurus [25]): 40% | Activity [18]: 0 um/min | Activity [19]: Active | Activity (HeLa [20]): inactive | Activity [21]: 0 um/min
